Measured values collected from several papers.
Lines come from different studies, so protocols differ.
Target: Serine/threonine-protein kinase PAK 1 (PAK1, Homo sapiens, UniProt Q13153)

SMILES	assay	setting	measurement	result
O=c1[nH]c2ccccc2n1C1CCN(Cc2ccc(-c3[nH]c4cc5ncnc5cc4nc3-c3ccccc3)cc2)CC1	cell-free assay	0.5 µM	remaining signal	90.6%
Cn1cncc1[C@@](O)(COc1ccc(C#N)cc1-c1ccc(OC(F)(F)F)cc1)c1ccc(C#N)cc1	cell-free assay, competition with immobilised ligand	1 µM	remaining binding	100%
Cn1cc(-c2cc(F)cc(N3CCn4c(cc5c4CCCC5)C3=O)c2CO)cc(Nc2ccc(N3CCN(C4COC4)CC3)cn2)c1=O	enzyme activity, inhibitor	0.1 µM	inhibition	5%
COc1cc(Nc2ncc(F)c(Nc3ccc4c(n3)NC(=O)C(C)(C)O4)n2)cc(OC)c1OC	binding, competition with immobilised ligand	10 µM	inhibition	91%
Nc1ncc(-c2nc(N3CCOCC3)nc(N3CCOCC3)n2)c(C(F)F)n1	binding, competition with immobilised ligand	10 µM	remaining binding	63%
N#CC1(c2ccccn2)CCN(Cc2cc(C(=O)O)c(=O)n3ccccc23)CC1	cell-free assay, competition with immobilised ligand	1 µM	remaining binding	86%
Cn1cc(-c2cccc(N3CCc4c(sc5c4CC(C)(C)C5)C3=O)c2CO)cc(Nc2ccncn2)c1=O	enzyme activity, inhibitor	1 µM	inhibition	9%
C#Cc1n[nH]c2c(-c3cn([C@@H](C)c4ccccc4)c(=O)[nH]c3=O)cc(F)cc12	enzyme activity, inhibitor	0.1 µM	inhibition	5.7%
Cc1nn(C)cc1-c1nc2c(N3CCN(Cc4ccc(Cl)cc4)CC3)c(Cl)cnc2[nH]1	binding, competition with immobilised ligand	1 µM	remaining binding	100%
C#Cc1n[nH]c2c(-c3cn(C(C)c4ccccn4)c(=O)[nH]c3=O)cc(F)cc12 (centres unmarked)	enzyme activity, inhibitor	1 µM	inhibition	3.4%
COc1ncccc1-c1cnn2ccc(N3CCN(C(=O)OC(C)C)CC3)nc12	binding, competition with immobilised ligand	1 µM	remaining binding	100%
